Data set [1] deals with ASPC1. Kind of data set: Growth inhibition of human Aspc-1 cells after 72 hrs by MTS assay. It is filed as functional, cell-based. The settings on record: ASPC1, 72 h. The gist of the method:
(§1)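 Growth inhibition by MTS viability read-out. Cells seeded in 96-well plates at 4000/well (AsPC-1) or 8500/well (MDA-MB-231). Mean ± SD from at least three independent experiments, each in duplicate.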
In general terms: Tetrazolium dyes change colour on reduction, which living cells bring about.

The test system of data set [2] is ASPC1. Put plainly: Anticlonogenic activity against human Aspc-1 cells at 10 uM after 21 days by crystal violet staining based assay relative to control. It is filed as functional. Particulars: ASPC1, 504 h. The gist of the method:
(§2)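 Anchorage-dependent colony formation: AsPC-1 cells seeded at 1000 cells/well in six-well plates and treated with compound. Colony formation is expressed as percent of vehicle treatment. Mean ± SD from at least three independent experiments, each in duplicate.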

Data set [3] deals with T1, Glutaminase liver isoform, mitochondrial (Homo sapiens) (UniProt Q9UI32).
T1 sequence (whole entry): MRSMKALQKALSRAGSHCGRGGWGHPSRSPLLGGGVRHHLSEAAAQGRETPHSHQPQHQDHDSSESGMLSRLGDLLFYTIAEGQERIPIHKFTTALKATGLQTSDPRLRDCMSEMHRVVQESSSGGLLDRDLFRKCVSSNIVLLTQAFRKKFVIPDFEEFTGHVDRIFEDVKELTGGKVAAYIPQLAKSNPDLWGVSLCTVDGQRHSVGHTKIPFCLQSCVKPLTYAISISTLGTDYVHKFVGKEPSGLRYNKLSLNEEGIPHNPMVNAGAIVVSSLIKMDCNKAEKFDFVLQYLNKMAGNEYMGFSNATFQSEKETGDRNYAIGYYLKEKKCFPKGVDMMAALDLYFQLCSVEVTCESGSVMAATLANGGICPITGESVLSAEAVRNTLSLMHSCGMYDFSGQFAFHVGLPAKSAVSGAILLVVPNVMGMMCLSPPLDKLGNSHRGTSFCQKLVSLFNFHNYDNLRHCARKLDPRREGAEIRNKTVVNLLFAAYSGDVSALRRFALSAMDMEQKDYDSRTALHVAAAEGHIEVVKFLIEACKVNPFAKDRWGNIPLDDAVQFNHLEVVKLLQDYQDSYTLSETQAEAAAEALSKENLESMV
Put plainly: Inhibition of human GLS2 in GLS1 deficient human Aspc-1 cells assessed as decrease in cellular glutamate production after 4 hrs by amplex red glutamic acid assay. The gist of the method: (§3)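 GLS-knockout AsPC-1 cells made with GLS-KO ZFN mRNA, single-cell cloned, and grown in glutamine-free RPMI 1640 with 10% FBS. Cells seeded at 30 000/well and grown 24 h at 37 °C. Treated 4 h with 1% DMSO vehicle or 3.13−100 μM inhibitor, washed with PBS, and lysed in NP-40 buffer (4 °C, 20 min). Lysate glutamate measured by Amplex Red. Three independent experiments in duplicate.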

Data set [4] concerns the target T1, Glutaminase liver isoform, mitochondrial (Homo sapiens). Kind of data set: Inhibition of human GLS2 in GLS1 deficient human Aspc-1 cells assessed as decrease in cellular glutamate production at 3.13 to 100 uM after 4 hrs by amplex red glutamic acid assay. Summed up:
as §3

The test system of another data set is MDA-MB-231. Put plainly: Growth inhibition of human MDA-MB-231 cells after 72 hrs by MTS assay. It is filed as functional, cell-based. The settings on record: MDA-MB-231, 72 h. The gist of the method: as §1
In data set [5] the target is T2, Glutaminase kidney isoform, mitochondrial (Homo sapiens, UniProt O94925).
T2 sequence (O94925 whole entry): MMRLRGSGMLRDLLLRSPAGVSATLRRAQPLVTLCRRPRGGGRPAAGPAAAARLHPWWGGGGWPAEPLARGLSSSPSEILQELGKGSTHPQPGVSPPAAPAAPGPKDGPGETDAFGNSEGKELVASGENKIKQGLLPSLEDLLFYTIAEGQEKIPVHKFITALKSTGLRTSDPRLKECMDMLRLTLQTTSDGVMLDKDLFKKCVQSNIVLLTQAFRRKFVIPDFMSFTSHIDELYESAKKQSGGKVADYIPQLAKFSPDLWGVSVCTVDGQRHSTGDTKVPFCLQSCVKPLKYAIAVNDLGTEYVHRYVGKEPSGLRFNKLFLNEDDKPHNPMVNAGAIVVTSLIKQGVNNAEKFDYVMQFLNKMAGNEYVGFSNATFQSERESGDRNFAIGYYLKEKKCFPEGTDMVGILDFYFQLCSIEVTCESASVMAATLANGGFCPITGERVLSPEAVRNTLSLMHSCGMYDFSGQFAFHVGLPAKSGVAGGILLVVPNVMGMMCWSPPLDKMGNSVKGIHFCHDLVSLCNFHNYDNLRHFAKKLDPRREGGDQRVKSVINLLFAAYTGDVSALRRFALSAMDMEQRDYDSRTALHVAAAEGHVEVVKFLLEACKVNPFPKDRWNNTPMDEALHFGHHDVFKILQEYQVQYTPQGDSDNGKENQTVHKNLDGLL
Put plainly: Inhibition of recombinant human His-tagged KGA (L123 to L669 residues) expressed in Escherichia coli BL21(DE3)pLysS using glutamine substrate preincubated for 10 mins followed by substrate addition measured after 60 mins by glutamate dehydrogenase coupled enzyme assay.

Data set [6] concerns the target T3, Glutaminase liver isoform, mitochondrial (Homo sapiens, UniProt Q9UI32).
T3 sequence (Q9UI32 whole entry): T1 sequence (whole entry)
Put plainly: Inhibition of recombinant human His-tagged GAB (P56 to V602 residues) expressed in Escherichia coli C41(DE3)pLysS using glutamine as substrate preincubated for 10 mins followed by substrate addition measured after 60 mins by glutamate dehydrogenase coupled enzyme assay.

A short description of data set [7]: Inhibition of recombinant human His-tagged KGA R387L mutant expressed in Escherichia coli BL21(DE3)pLysS using glutamine substrate preincubated for 10 mins followed by substrate addition measured after 60 mins.
Data set [8] has as its system ASPC1. Kind of data set: Anticlonogenic activity against human Aspc-1 cells at 2 uM after 21 days by crystal violet staining based assay relative to control. Particulars: ASPC1, 504 h. It is filed as functional. The gist of the method:
as §2

The species named for data set [9] is Homo sapiens. Kind of data set: Selectivity ratio of IC50 for recombinant human His-tagged KGA K507A mutant expressed in Escherichia coli BL21(DE3)pLysS to IC50 for human His-tagged KGA (L123 to L669 residues) expressed in Escherichia coli BL21(DE3)pLysS.
In data set [10] the target is Glutaminase 1/2 (Homo sapiens) (UniProt O94925+Q9UI32). Particulars: 3.13 to 100 uM.
A short description of data set [11]: Inhibition of recombinant human His-tagged KGA S384A mutant expressed in Escherichia coli BL21(DE3)pLysS using glutamine substrate preincubated for 10 mins followed by substrate addition measured after 60 mins.
Data set [12] is described as follows: Inhibition of recombinant human His-tagged KGA K507A mutant expressed in Escherichia coli BL21(DE3)pLysS using glutamine substrate preincubated for 10 mins followed by substrate addition measured after 60 mins.
Data set [13] is filed under the species Homo sapiens. Kind of data set: Selectivity ratio of IC50 for recombinant human His-tagged KGA R387L mutant expressed in Escherichia coli BL21(DE3)pLysS to IC50 for human His-tagged KGA (L123 to L669 residues) expressed in Escherichia coli BL21(DE3)pLysS.
For data set [14], the species on record is Homo sapiens. Kind of data set: Selectivity ratio of IC50 for recombinant human His-tagged KGA S384A mutant expressed in Escherichia coli BL21(DE3)pLysS to IC50 for human His-tagged KGA (L123 to L669 residues) expressed in Escherichia coli BL21(DE3)pLysS.
Data set [15] deals with T2, Glutaminase kidney isoform, mitochondrial. Kind of data set: Inhibition of recombinant human MCF7 cells derived His-tagged GAC (L123 to S598 residues) expressed in Escherichia coli C41(DE3)pLysS using glutamine as substrate preincubated for 10 mins followed by substrate addition measured after 60 mins by glutamate dehydrogenase coupled enzyme assay. The gist of the method: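 Human GAC cloned from MCF7 cDNA into pET28a(+) as a His-tagged construct. Expressed in E. coli C41(DE3)pLysS in Terrific Broth with kanamycin, induced with 1 mM IPTG for 6 h at 25 °C. Purified on Ni2+ resin with 500 mM imidazole elution and exchanged into 50 mM NaH2PO4, 50 mM Tris-HCl pH 8.0, 2 mM DTT, 50% glycerol. Activity measured by two-step glutaminase assay.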

Data set [16] is filed under the species Homo sapiens. Kind of data set: Selectivity ratio of IC50 for recombinant human His-tagged KGA R387A mutant expressed in Escherichia coli BL21(DE3)pLysS to IC50 for human His-tagged KGA (L123 to L669 residues) expressed in Escherichia coli BL21(DE3)pLysS.
Data set [17] can be described thus: Inhibition of recombinant human His-tagged KGA R387A mutant expressed in Escherichia coli BL21(DE3)pLysS using glutamine substrate preincubated for 10 mins followed by substrate addition measured after 60 mins.
For data set [18], the species on record is Homo sapiens. Kind of data set: Selectivity index, ratio of IC50 for recombinant human His-tagged GAB (P56-V602 residues) expressed in Escherichia coli C41(DE3)pLysS to IC50 for recombinant human His-tagged KGA (L123 to L669 residues) expressed in Escherichia coli BL21(DE3)pLysS.
Compound in data set [19]: Cc1cc(/C=C2\SC(=O)NC2=O)c(C)n1-c1ccc(-c2ccc(/C=C3\SC(=O)NC3=O)cc2)cc1
Put plainly: Mixed-type inhibition of recombinant human KGA (L123 to L669 residues) expressed in Escherichia coli BL21(DE3)pLysS assessed as Vmax for substrate at 0.4 uM using glutamine substrate preincubated for 10 mins followed by substrate addition measured after 60 mins by Linerweaver-Burk plot analysis (reference value: 26.2 +/- 0.2 nmol/min/ug). Summed up:
(§4)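 Kinetic analysis on human KGA: glutamine saturation profiles recorded at 0−0.4 μM inhibitor. Km and Vmax derived at each inhibitor concentration to assign the inhibition mode.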

Compound in data set [20]: Cc1cc(/C=C2\SC(=O)NC2=O)c(C)n1-c1ccc(-c2ccc(/C=C3\SC(=O)NC3=O)cc2)cc1
Kind of data set: Mixed-type inhibition of recombinant human KGA (L123 to L669 residues) expressed in Escherichia coli BL21(DE3)pLysS assessed as Vmax for substrate at 0.1 uM using glutamine substrate preincubated for 10 mins followed by substrate addition measured after 60 mins by Linerweaver-Burk plot analysis (reference value: 26.2 +/- 0.2 nmol/min/ug). Summed up: as §4

Compound in data set [21]: Cc1cc(/C=C2\SC(=O)NC2=O)c(C)n1-c1ccc(-c2ccc(/C=C3\SC(=O)NC3=O)cc2)cc1
Put plainly: Mixed-type inhibition of recombinant human KGA (L123 to L669 residues) expressed in Escherichia coli BL21(DE3)pLysS assessed as Vmax for substrate at 0.2 uM using glutamine substrate preincubated for 10 mins followed by substrate addition measured after 60 mins by Linerweaver-Burk plot analysis (reference value: 26.2 +/- 0.2 nmol/min/ug). The gist of the method:
as §4

Compound in data set [22]: Cc1cc(/C=C2\SC(=O)NC2=O)c(C)n1-c1ccc(-c2ccc(/C=C3\SC(=O)NC3=O)cc2)cc1
Kind of data set: Mixed-type inhibition of recombinant human KGA (L123 to L669 residues) expressed in Escherichia coli BL21(DE3)pLysS assessed as Km for substrate at 0.05 uM using glutamine substrate preincubated for 10 mins followed by substrate addition measured after 60 mins by Linerweaver-Burk plot analysis (reference value: 25.5 +/- 0.6 mM). Summed up: as §4

Compound in data set [23]: Cc1cc(/C=C2\SC(=O)NC2=O)c(C)n1-c1ccc(-c2ccc(/C=C3\SC(=O)NC3=O)cc2)cc1
Put plainly: Mixed-type inhibition of recombinant human KGA (L123 to L669 residues) expressed in Escherichia coli BL21(DE3)pLysS assessed as Vmax for substrate at 0.05 uM using glutamine substrate preincubated for 10 mins followed by substrate addition measured after 60 mins by Linerweaver-Burk plot analysis (reference value: 26.2 +/- 0.2 nmol/min/ug). Summed up:
as §4

Compound in data set [24]: Cc1cc(/C=C2\SC(=O)NC2=O)c(C)n1-c1ccc(-c2ccc(/C=C3\SC(=O)NC3=O)cc2)cc1
Put plainly: Mixed-type inhibition of recombinant human KGA (L123 to L669 residues) expressed in Escherichia coli BL21(DE3)pLysS assessed as Km for substrate at 0.1 uM using glutamine substrate preincubated for 10 mins followed by substrate addition measured after 60 mins by Linerweaver-Burk plot analysis (reference value: 25.5 +/- 0.6 mM). Summed up:
as §4

The results in this text go back to ChEMBL document CHEMBL4011632, “Design, Synthesis, and Evaluation of Thiazolidine-2,4-dione Derivatives as a Novel Class of Glutaminase Inhibitors” (J Med Chem, 2017).

Activity calls are given as the source filed them. No cut-off for these calls is given here.

A word on the IC50: it is the concentration that gives 50% inhibition. In general, inhibition refers to the share of the control response that was lost under treatment. As for `O=C1NC(=O)/C(=C/c2ccc(-c3ccc(-n4c(-c5ccccc5)cc(/C=C5\SC(=O)NC5=O)c4-c4ccccc4)cc3)cc2)S1`, the half-maximal inhibitory concentration (IC50) in the data set with ASPC1 [1] was 10 µM; in the data set on MDA-MB-231, 13.4 µM; in [5] it was 0.045 µM; in data set [6], 0.261 µM; in data set [7], 0.603 µM; in data set [11] it was 0.078 µM. Further, the IC50 in data set [12] was 0.187 µM; in [15], 0.151 µM; in [17] it was 8.88 µM. For the same molecule, testing at 10 µM with ASPC1 [2] gave an inhibition of 94%. Further, the inhibition entry in data set [3] is “Dose-dependent effect”. For the same molecule, the inhibition entry in [4] and in data set [10] was “Active” each time. For the same molecule, the inhibition at 2 µM in the data set on ASPC1 [8] came out at 79%. Moreover, the Ratio IC50 was 4.2 in the data set filed under Homo sapiens [9]; 13.4 in the data set listed under Homo sapiens [13]; 1.7 in the data set listed under Homo sapiens [14]; 197 in the data set filed under Homo sapiens [16]; 5.8 in the data set listed under Homo sapiens [18].

B1: Glutaminase kidney isoform, mitochondrial (Homo sapiens), O94925 (protein)
chain: T2 sequence (O94925 whole entry)
Broadly, the Km is the substrate concentration at which the rate is half of its maximum. B1: the Vmax in [19] worked out at 15 nmol/min/µg; in data set [20] it was 26.2 nmol/min/µg; in [21], 22.9 nmol/min/µg; in data set [23], 26.3 nmol/min/µg. Further, the Km in [22] turned out to be 50.9 mM; in data set [24] it was 69.7 mM.
